Results reported in ChEMBL document CHEMBL3758117, “Discovery of indeno[1,2-b]quinoxaline derivatives as potential anticancer agents” (Eur J Med Chem, 2016).
pIC50: −log10 of the molar value. Activity calls are given as the source filed them. No cut-off for these calls is given here.

Assays:
[1] = Antiproliferative activity against human HuH7 cells after 72 hrs by XTT assay; type: functional, cell-based; conditions: Huh-7, 72 h
Outline: (§1)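 Cells kept as monolayers in DMEM with 10% FBS, penicillin, streptomycin and amphotericin at 37°C, 5% CO2. Seeded at 5 x 10³ cells/well and exposed to compound for 72 h in medium with 10% FBS. XTT plus electron-coupling reagent added, 4 h at 37°C, absorbance read at 492 nm. Percent of control growth uses mean absorbance (n = 3). The 50% value is taken from the linear portion of the curve.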

[2] = system: MRC5; experiment: Selectivity index, ratio of IC50 for human MRC5 cells to IC50 for human MDA-MB-231 cells; type: functional
[3] = system: MRC5; experiment: Selectivity index, ratio of IC50 for human MRC5 cells to IC50 for human PC3 cells; type: functional
[4] = Antiproliferative activity against human PC3 cells after 72 hrs by XTT assay; type: functional, cell-based; conditions: PC-3, 72 h; outline: as §1
[5] = molecular target: DNA topoisomerase 2-alpha (Homo sapiens) (UniProt P11388); experiment: Inhibition of human DNA topoisomerase 2-mediated relaxation of supercoiled pBR322 DNA at 10 uM after 30 mins by ethidium bromide staining based agarose gel electrophoresis
Outline: (§2)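 Human topo I or topo II (2 units) was reacted with 0.2 μg supercoiled pBR322 in 20 μl Tris-HCl pH 7.5 containing KCl, DTT, EDTA, MgCl2 and BSA, with DMSO held at 0.5%, for 30 min at 37°C. The reaction was stopped with SDS. Samples were run on 1% agarose in Tris-acetate/EDTA at 1.5 V/cm for 2-3 h and stained with ethidium bromide. Relaxation was quantified by densitometry of the supercoiled band area.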

[6] = system: Huh-7; experiment: Selectivity index, ratio of IC50 for human MRC5 cells to IC50 for human HuH7 cells; type: functional
[7] = system: Escherichia coli; experiment: Binding affinity to Escherichia coli negative supercoiled pBR322 DNA at 10 uM after 12 hrs by ethidium bromide staining based agarose gel electrophoresis
Outline: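 Negatively supercoiled pBR322 (400 ng) in TE buffer pH 8.0 was incubated with compound at 10 μM for 12 h at room temperature. Loading buffer with sarkosyl was added. Samples were run on 1% agarose at 6 V/cm for 2.5 h in TAE pH 8.5, stained with ethidium bromide and photographed under UV.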

[8] = system: MRC5; experiment: Antiproliferative activity against human MRC5 cells after 72 hrs by XTT assay; type: cell-based; conditions: MRC5, 72 h; outline: as §1
[9] = system: MDA-MB-231; experiment: Antiproliferative activity against human MDA-MB-231 cells after 72 hrs by XTT assay; type: functional, cell-based; conditions: MDA-MB-231, 72 h; outline: as §1
[10] = Antiproliferative activity against human H1299 cells after 72 hrs by XTT assay; type: functional, cell-based; conditions: NCI-H1299, 72 h; outline: as §1
[11] = molecular target: DNA topoisomerase 2-alpha (Homo sapiens) (UniProt P11388); experiment: Inhibition of human DNA topoisomerase 2-mediated relaxation of supercoiled pBR322 DNA at 100 uM after 30 mins by ethidium bromide staining based agarose gel electrophoresis; outline: as §2
[12] = Selectivity index, ratio of IC50 for human MRC5 cells to IC50 for human H1299 cells; type: functional
[13] = molecular target: T1, DNA topoisomerase 1 (Homo sapiens) (UniProt P11387); experiment: Inhibition of human DNA topoisomerase 1-mediated relaxation of supercoiled pBR322 DNA at 10 uM after 30 mins by ethidium bromide staining based agarose gel electrophoresis; outline: as §2
T1 sequence (whole entry): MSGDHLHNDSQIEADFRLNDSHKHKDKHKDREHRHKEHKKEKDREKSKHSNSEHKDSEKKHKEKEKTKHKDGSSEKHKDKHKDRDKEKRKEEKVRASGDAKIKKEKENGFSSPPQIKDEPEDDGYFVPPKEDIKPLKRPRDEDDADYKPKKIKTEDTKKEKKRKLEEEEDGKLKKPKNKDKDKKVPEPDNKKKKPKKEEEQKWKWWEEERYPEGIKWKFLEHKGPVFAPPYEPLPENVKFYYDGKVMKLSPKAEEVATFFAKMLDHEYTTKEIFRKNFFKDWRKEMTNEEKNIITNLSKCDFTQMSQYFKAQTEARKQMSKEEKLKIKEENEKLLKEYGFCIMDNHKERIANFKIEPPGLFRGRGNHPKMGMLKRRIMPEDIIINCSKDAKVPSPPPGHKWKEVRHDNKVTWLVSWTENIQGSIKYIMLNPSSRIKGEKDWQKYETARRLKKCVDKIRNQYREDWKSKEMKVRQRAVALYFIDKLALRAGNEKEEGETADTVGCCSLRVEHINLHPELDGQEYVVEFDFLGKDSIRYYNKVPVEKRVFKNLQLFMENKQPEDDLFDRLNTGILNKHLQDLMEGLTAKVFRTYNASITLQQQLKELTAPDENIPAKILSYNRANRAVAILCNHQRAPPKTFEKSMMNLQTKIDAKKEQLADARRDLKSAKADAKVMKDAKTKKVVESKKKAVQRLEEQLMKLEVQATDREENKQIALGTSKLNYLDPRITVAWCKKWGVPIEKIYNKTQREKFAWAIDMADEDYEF

[14] = molecular target: T1, DNA topoisomerase 1 (Homo sapiens); experiment: Inhibition of human DNA topoisomerase 1-mediated relaxation of supercoiled pBR322 DNA at 100 uM after 30 mins by ethidium bromide staining based agarose gel electrophoresis; outline: as §2

DNA topoisomerase 2-alpha (Homo sapiens), sequence (P11388 whole entry): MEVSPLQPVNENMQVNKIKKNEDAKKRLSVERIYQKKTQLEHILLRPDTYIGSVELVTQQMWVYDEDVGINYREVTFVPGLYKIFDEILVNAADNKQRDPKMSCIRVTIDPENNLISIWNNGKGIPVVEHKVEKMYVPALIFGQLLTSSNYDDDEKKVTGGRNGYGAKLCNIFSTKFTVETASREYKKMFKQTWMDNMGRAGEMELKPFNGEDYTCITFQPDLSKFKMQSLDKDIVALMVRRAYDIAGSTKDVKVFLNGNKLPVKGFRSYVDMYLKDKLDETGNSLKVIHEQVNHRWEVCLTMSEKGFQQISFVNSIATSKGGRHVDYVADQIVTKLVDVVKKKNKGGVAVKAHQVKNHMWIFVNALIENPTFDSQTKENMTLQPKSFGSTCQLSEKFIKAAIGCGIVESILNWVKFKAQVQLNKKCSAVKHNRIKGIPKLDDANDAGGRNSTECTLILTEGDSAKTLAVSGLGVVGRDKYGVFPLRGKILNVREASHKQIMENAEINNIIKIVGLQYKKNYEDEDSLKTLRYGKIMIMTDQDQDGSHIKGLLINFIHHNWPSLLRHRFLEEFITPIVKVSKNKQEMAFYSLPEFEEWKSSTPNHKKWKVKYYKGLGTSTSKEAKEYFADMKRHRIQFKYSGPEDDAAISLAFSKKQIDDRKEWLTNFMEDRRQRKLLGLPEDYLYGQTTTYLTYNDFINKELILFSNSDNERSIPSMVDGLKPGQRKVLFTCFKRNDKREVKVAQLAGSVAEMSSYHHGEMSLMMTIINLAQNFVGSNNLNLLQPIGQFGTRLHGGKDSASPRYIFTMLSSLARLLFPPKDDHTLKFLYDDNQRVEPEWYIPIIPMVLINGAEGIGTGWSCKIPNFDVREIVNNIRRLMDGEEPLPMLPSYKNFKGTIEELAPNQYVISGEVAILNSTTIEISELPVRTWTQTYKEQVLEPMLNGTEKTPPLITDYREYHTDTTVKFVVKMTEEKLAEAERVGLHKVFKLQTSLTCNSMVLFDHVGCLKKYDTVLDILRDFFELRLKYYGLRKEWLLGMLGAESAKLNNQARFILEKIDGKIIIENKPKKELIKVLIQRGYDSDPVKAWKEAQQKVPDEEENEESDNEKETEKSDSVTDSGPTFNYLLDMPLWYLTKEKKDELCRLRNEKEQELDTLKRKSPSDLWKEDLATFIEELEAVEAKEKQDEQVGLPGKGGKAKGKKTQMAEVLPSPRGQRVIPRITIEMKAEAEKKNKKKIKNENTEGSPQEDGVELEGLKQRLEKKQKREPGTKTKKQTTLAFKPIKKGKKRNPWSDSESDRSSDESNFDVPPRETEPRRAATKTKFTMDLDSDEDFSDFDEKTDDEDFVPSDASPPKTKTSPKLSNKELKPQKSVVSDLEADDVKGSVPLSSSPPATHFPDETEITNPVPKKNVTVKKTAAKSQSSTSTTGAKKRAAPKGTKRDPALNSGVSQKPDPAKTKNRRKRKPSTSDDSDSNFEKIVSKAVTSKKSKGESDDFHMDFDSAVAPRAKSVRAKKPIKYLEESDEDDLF

SMILES	pIC50 [1]	Ratio IC50 [2]	Ratio IC50 [3]	pIC50 [4]	topoisomerase 2 inhibition (active/not active) [5]	Ratio IC50 [6]	Activity [7]	pIC50 [8]	pIC50 [9]	pIC50 [10]	inhibition call (active/not active) [11]	Ratio IC50 [12]	inhibition [13]	topoisomerase 1 inhibition (active/inactive) [14]	inhibition [11]
CN(C)CCCO/N=C1\c2ccccc2-c2nc3c(CN4CCCC4)cccc3nc21.Cl	6.49	1.32	1.15	6.11	inactive	2.81	Active	6.05	6.17	6.04	Active	0.98	Active	Active	–
CN(C)CCCO/N=C1\c2ccccc2-c2nc3ccccc3nc21.Cl	5.27	2.83	2.3	5.06	inactive	3.69	inactive	4.70	5.15	5.14	Active	2.76	Active	Active	–
CN(C)CCCO/N=C1\c2ccccc2-c2nc3c(C(=O)NCCN(C)C)cccc3nc21.Cl	6.08	13.43	10.11	6.05	Active	10.84	Active	5.05	6.17	5.16	Active	1.31	Active	Active	–
CN(C)CCNC(=O)c1cccc2nc3c(nc12)-c1ccccc1C3=O	5.12	1.23	0.82	4.96	inactive	1.18	inactive	5.05	5.14	5.06	Active	1.03	Active	Active	–
Cc1cccc2nc3c(nc12)-c1ccccc1/C3=N\OCCCN(C)C.Cl	5.23	1.13	1.12	5.15	inactive	1.34	inactive	5.10	5.16	5.14	Active	1.08	Active	Active	–
CN(C)CCCO/N=C1\c2ccccc2-c2nc3c(CN4CCOCC4)cccc3nc21.Cl	5.17	7.37	7.41	5.00	inactive	10.84	inactive	4.13	5.00	5.16	–	10.6	inactive	Active	Active
CN(C)CCCO/N=C/c1cccc2nc3c(nc12)-c1ccccc1/C3=N\OCCCN(C)C.Cl	5.14	0.93	1.05	5.20	Active	0.91	inactive	5.18	5.15	5.29	Active	1.29	Active	Active	–
CN(C)CCCO/N=C1\c2ccccc2-c2nc3c(C(=O)NCCN4CCOCC4)cccc3nc21.Cl	5.23	11.63	1.18	5.01	inactive	1.94	Active	4.94	6.00	5.01	Active	1.19	Active	Active	–
CN(C)CCCO/N=C1\c2ccccc2-c2nc3c(CN4CCC(N5CCCCC5)CC4)cccc3nc21.Cl	6.09	3.53	0.57	5.21	inactive	4.26	inactive	5.46	6.00	5.29	Active	0.68	Active	Active	–
CN(C)CCCO/N=C1\c2ccccc2-c2nc3c(C(=O)NCCN4CCCC4)cccc3nc21.Cl	6.09	17.53	11.6	6.17	Active	9.62	Active	5.10	6.35	5.24	Active	1.39	Active	Active	–
CN(C)CCCO/N=C1\c2ccccc2-c2nc3c(CN4CCCCC4)cccc3nc21.Cl	6.20	1.35	0.98	6.04	inactive	1.41	Active	6.05	6.18	6.08	Active	1.07	Active	Active	–
